In paper PMC2633595 (Analytical biochemistry, 2008):
Entries after “also recorded” stand apart in the source; their conditions may differ. Like-named read-outs stand apart in the source and are kept apart here.

What was measured:
GST-Rab7 [1] = target: T1, GST-Rab7 (Canis lupus familiaris, UniProt P18067); assay: Kinetic assays; format: binding, canine; conditions: for koff: GST-Rab7, 1 mM EDTA buffer
GST-Rab7 [2] = target: T1, GST-Rab7; format: binding, canine; conditions: for maximal binding Bmax: GST-Rab7, 1 mM MgCl2
Method in brief: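 Canine GST-Rab7 from E. coli, glutathione-purified, loaded at 1 µM onto glutathione beads (4°C, overnight, HPS buffer, 1 mM DTT). 10^4 beads incubated 2 h at 4°C with 0–2 µM BODIPY FL GTP, GDP or GTP-γ-NH in 1 mM EDTA or 1 mM MgCl2. Diluted ≥10-fold and read by flow cytometry. Fluorescein calibration beads gave BODIPY/bead. Bmax and Kd from hyperbolic fit.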

GST-Rab7 [3] = target: T1, GST-Rab7; format: binding, canine; conditions: competition with 100 nM BODIPY FL GTP, 1 mM EDTA buffer
Method in brief: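 Canine Rab7 GST fusion expressed in BL21(DE3) E. coli and glutathione-affinity purified. 1 µM protein loaded overnight at 4°C onto glutathione Superdex beads in HPS buffer (HEPES pH 7.5, KCl, NaCl, dodecyl maltoside) with 1 mM DTT, then washed. 10^4 beads incubated 2 h at 4°C with 100 nM BODIPY FL GTP plus unlabeled GDP or GTP-γ-S. Read by flow cytometry; fitted EC50 converted to Ki.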

GST-RhoA = GST-RhoA (Homo sapiens, UniProt P61586); format: binding; conditions: for maximal binding Bmax: 1 mM MgCl2; for Bmax / Kd: 1 mM MgCl2 buffer
Chain of GST-RhoA (P61586 whole entry): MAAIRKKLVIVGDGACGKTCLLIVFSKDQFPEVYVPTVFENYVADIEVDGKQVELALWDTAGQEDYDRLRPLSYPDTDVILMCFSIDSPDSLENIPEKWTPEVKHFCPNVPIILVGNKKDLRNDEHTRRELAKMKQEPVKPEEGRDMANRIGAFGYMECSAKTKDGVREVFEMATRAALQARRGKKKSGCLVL
Method in brief: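 GST-RhoA purified from E. coli. Loaded at 1 µM overnight at 4°C onto glutathione beads in HPS buffer with 1 mM DTT and 1 mM MgCl2, then washed twice. 10^4 beads incubated 2 h at 4°C with 0–2 µM BODIPY FL GTP or GTP-γ-NH in 1 mM MgCl2. Diluted ≥10-fold and read by flow cytometry. Signal calibrated to BODIPY/bead with fluorescein beads. Bmax and Kd from hyperbolic fit.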

Rab7 = conditions: nucleotide free system ref 11; cited from earlier work
[4] = GST-Rab7, 1 mM EDTA buffer, 2 h at 4°C

T1 sequence (P18067 whole entry): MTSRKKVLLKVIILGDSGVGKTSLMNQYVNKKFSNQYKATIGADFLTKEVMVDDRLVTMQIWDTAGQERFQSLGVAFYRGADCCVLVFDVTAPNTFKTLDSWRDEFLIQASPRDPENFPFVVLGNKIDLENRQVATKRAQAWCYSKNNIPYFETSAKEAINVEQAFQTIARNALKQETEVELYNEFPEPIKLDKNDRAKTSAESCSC

Molecule	higher affinity of Rab7 for GDP relative to GTP (GST-Rab7 [2]; GST-Rab7) [fold]	koff (GST-Rab7 [1])	Bmax (GST-Rab7 [2]; GST-Rab7, 1 mM EDTA buffer)	Kd (GST-Rab7 [2]; [4]) [nM]	maximal binding Bmax (GST-RhoA)	Bmax (GST-RhoA)	Kd (GST-RhoA) [nM]	maximal binding Bmax (GST-Rab7 [2])	Bmax (GST-Rab7 [2]; GST-Rab7, 1 mM MgCl2 buffer)	Kd (GST-Rab7 [2]; GST-Rab7, 1 mM MgCl2 buffer) [nM]	Ki (GST-Rab7 [3]) [nM]	also measured
Nc1nc2c(ncn2[C@@H]2O[C@H](COP(=O)(O)OP(=O)(O)OP(O)(O)=S)[C@@H](O)[C@H]2O)c(=O)[nH]1 [GTP-γ-S]											40 ± 10	
BODIPY FL GDP 2′-(or-3′)-O-(N-(2-aminoethyl)urethane)	3	2.3 ± 1.5 × 10^−3 sec^−1	2000 ± 400 10^3 BODIPY/bead	54 ± 15								
methylanthraniloyl (mant) GTP												Kd (Rab7): 6 nM

Now from value to molecule, other results behind:

higher affinity of Rab7 for GDP relative to GTP (GST-Rab7 [2]; GST-Rab7) [fold]	koff (GST-Rab7 [1])	Bmax (GST-Rab7 [2]; GST-Rab7, 1 mM EDTA buffer)	Kd (GST-Rab7 [2]; [4]) [nM]	maximal binding Bmax (GST-RhoA)	Bmax (GST-RhoA)	Kd (GST-RhoA) [nM]	maximal binding Bmax (GST-Rab7 [2])	Bmax (GST-Rab7 [2]; GST-Rab7, 1 mM MgCl2 buffer)	Kd (GST-Rab7 [2]; GST-Rab7, 1 mM MgCl2 buffer) [nM]	Molecule	Ki (GST-Rab7 [3]) [nM]	also measured
3										Nc1nc2c(ncn2[C@@H]2O[C@H](COP(=O)(O)OP(=O)(O)O)[C@@H](O)[C@H]2O)c(=O)[nH]1 [GDP]	13 ± 5	slower dissociation rate of GDP (GST-Rab7 [1]; GST-Rab7, relative to GTP): 3 fold
	7.0 ±3.0 × 10^−3 sec^−1	1600 ± 400 10^3 BODIPY/bead	150 ± 62	700 × 10^3 fluorophores/bead	700 ± 20 10^3 BODIPY/bead	80 ± 10	650 × 10^3 fluorophores/bead	650 ± 10 10^3 BODIPY/bead	20 ± 5	BODIPY FL GTP 2’-(or-3’)-O-(N-(2-aminoethyl)urethane		faster dissociation of GTP compared to GDP (GST-Rab7 [1]; GST-Rab7): 3 fold; t1/2 (observed on-rate half-time) (GST-Rab7 [1]; GST-Rab7, 1 mM EDTA, 50-500 nM BODIPY FL GTP): 11.1 ± 0.6 min; dissociation rate faster in the absence of Mg^2+ relative to Mg^2+ present (GST-Rab7 [1]; GST-Rab7, competed by excess unlabeled nucleotide): 7 times; koff Mg^2+ (GST-Rab7 [1]; GST-Rab7, with Mg^2+): 0.0013 s⁻¹; decrease in affinity in the absence of Mg^2+ (GST-Rab7 [2]; GST-Rab7): 8 fold; maximal binding (GST-Rab7 [2]; GST-Rab7, 1 mM EDTA): 1600 × 10^3 fluorophores/bead
				710 × 10^3 fluorophores/bead	710 ± 15 10^3 BODIPY/bead	95 ± 10	60 × 10^3 fluorophores/bead	60 ± 5 10^3 BODIPY/bead	70 ± 20	BODIPY FL GTP-γ-NH amide		binding to GST-Rab7 (in words) (GST-Rab7 [2]; GST-Rab7): unique inability; also recorded: marked inability to bind; lower binding affinity relative to BODIPY FL GTP (GST-Rab7 [2]; GST-Rab7, with Mg^2+): 90%
